This note sets out measurements from ChEMBL document CHEMBL1143979, “1-, 3- and 8-substituted-9-deazaxanthines as potent and selective antagonists at the human A2B adenosine receptor” (Bioorg Med Chem, 2008).

Experiment [1] is filed under the species Homo sapiens. In words: Selectivity index, ratio for human adenosine A3 receptor to human adenosine A2B receptor.
Experiment [2] concerns the target T1, Adenosine receptor A2b (Homo sapiens) (UniProt P29275).
T1 sequence (whole entry): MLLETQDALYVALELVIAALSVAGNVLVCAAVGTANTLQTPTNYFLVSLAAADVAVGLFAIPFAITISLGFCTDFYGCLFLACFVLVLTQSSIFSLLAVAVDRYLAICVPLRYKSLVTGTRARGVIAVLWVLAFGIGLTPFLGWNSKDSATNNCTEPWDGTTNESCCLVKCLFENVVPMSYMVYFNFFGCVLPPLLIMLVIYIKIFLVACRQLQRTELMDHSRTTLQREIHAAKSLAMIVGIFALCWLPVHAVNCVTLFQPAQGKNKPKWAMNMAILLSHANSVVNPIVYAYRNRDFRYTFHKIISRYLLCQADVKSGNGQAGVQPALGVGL
In words: Antagonist activity at human adenosine A2B receptor expressed in HEK293 cells by cAMP assay. Type of experiment: functional, cell-based. The procedure, abridged: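 cAMP assay in HEK-293 cells with endogenous human A2B receptor expression. NECA cumulative concentration–response curves were run in the absence and presence of antagonist, and the parallel rightward shift gives pA2.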
For orientation: Changes in cAMP serve as a functional read-out for many G protein-coupled receptors.

Experiment [3] concerns the target T2, Adenosine receptor A2a (Homo sapiens, UniProt P29274). In words: Antagonist activity at human adenosine A2A receptor expressed in CHO cells by cAMP assay. It is filed as functional, cell-based. An outline of the steps: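 cAMP assay in CHO cells transfected with human A2A receptor. Cumulative NECA concentration–response curves were run alone and with antagonist, and potency is expressed as pA2.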

The species named for experiment [4] is Homo sapiens. In words: Selectivity index, ratio for human adenosine A1 receptor to human adenosine A2B receptor.
Another experiment concerns the target T3, Adenosine receptor A1 (Homo sapiens, UniProt P30542).
T3 sequence (P30542 whole entry): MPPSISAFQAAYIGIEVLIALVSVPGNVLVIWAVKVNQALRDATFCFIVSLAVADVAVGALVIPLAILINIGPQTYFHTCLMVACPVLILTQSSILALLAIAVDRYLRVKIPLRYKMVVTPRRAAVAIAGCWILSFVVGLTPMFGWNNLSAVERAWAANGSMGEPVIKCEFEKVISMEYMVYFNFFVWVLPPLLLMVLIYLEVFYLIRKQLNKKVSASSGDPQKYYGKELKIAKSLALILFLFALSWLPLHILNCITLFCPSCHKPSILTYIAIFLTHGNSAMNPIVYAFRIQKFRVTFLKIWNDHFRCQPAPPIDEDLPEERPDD
In words: Displacement of [3H]DPCPX from human adenosine A1 receptor expressed in CHO cells. Type of experiment: cell-based. The procedure, abridged: (§1)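 Competition binding at cloned human receptors: [3H]DPCPX for A1 and A2B, [3H]ZM241385 for A2A, [3H]NECA for A3. Screening compounds are reported as % radioligand displacement at one concentration. SEM below 10%.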
For orientation: In a radioligand displacement assay an active substance lowers the binding of a labelled ligand.

Another experiment has as its target T4, Adenosine receptor A2b (Homo sapiens, UniProt P29275).
T4 sequence (P29275 whole entry): T1 sequence (whole entry)
In words: Displacement of [3H]DPCPX from human adenosine A2B receptor expressed in HEK293 cells. It is filed as cell-based.

The species named for experiment [5] is Homo sapiens. The experiment in a line: Selectivity index, ratio for human adenosine A2A receptor to human adenosine A2B receptor.
Experiment [6] can be described thus: Antagonist activity at adenosine A2B receptor in guinea pig thoracic aorta smooth muscle. It is filed as functional, tissue-based, Cavia porcellus. The procedure, abridged: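 Isolated guinea pig thoracic aorta smooth muscle (A2B). Cumulative NECA concentration–response curves were run without and with antagonist. Antagonism is read as a parallel rightward shift with no loss of maximum, and reported as pA2.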

Experiment [7] concerns the target T5, Adenosine receptor A3 (Homo sapiens) (UniProt P0DMS8).
T5 sequence (whole entry): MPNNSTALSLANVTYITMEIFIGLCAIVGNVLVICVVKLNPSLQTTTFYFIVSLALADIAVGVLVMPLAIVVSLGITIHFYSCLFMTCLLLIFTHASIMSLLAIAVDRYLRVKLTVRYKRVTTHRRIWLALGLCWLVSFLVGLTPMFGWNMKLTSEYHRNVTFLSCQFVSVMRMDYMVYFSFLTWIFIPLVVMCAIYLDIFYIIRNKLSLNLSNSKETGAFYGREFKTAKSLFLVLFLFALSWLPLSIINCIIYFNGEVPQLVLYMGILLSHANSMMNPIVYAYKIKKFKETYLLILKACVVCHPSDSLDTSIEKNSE
The experiment in a line: Displacement of [3H]NECA from human adenosine A3 receptor expressed in CHO cells at 1 uM. It is filed as cell-based. The procedure, abridged: as §1

The target of experiment [8] is Adenosine receptor A2a (Rattus norvegicus, UniProt P30543). The experiment in a line: Antagonist activity at adenosine A2A receptor in Sprague-Dawley rat aorta smooth muscle. Type of experiment: functional, tissue-based. The settings on record: read-out: pA2 (converted). An outline of the steps: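 Isolated aorta from male Sprague–Dawley rats (200–250 g) for A2A receptors. Cumulative NECA agonist concentration–response curves were run without and with antagonist, and antagonist potency is given as pA2.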
Adenosine receptor A2a (Rattus norvegicus, UniProt P30543), sequence (P30543 whole entry): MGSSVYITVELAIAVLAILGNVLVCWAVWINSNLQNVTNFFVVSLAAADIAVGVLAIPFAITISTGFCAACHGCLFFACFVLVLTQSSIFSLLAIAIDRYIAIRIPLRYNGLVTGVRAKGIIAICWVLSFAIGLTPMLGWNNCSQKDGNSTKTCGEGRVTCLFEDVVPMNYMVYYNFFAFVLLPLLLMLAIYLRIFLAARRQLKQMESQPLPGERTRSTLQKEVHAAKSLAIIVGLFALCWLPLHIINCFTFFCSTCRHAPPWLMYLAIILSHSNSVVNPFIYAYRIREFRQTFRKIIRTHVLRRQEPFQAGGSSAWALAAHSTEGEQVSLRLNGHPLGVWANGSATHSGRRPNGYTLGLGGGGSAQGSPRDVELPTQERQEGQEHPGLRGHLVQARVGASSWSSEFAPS

Experiment [9] has as its target T2, Adenosine receptor A2a. The experiment in a line: Displacement of [3H]ZM-241385 from human adenosine A2A receptor expressed in CHO cells. It is filed as cell-based. The procedure, abridged: as §1
The target in experiment [10] is T1, Adenosine receptor A2b (Homo sapiens). The experiment in a line: Displacement of [3H]DPCPX from human adenosine A2B receptor expressed in HEK293 cells at 0.1 uM. Type of experiment: cell-based. The procedure, abridged:
as §1

Experiment [11] deals with T2, Adenosine receptor A2a. The experiment in a line: Displacement of [3H]ZM-241385 from human adenosine A2A receptor expressed in CHO cells at 0.1 uM. It is filed as cell-based. The procedure, abridged:
as §1

Experiment [12] addresses T6, Adenosine receptor A1 (Homo sapiens) (UniProt P30542).
T6 sequence (whole entry): T3 sequence (P30542 whole entry)
In words: Displacement of [3H]DPCPX from human adenosine A1 receptor expressed in CHO cells at 1 uM. Type of experiment: cell-based. An outline of the steps: as §1

The next experiment deals with T7, Adenosine receptor A3 (Homo sapiens, UniProt P0DMS8).
T7 sequence (P0DMS8 whole entry): T5 sequence (whole entry)
In words: Displacement of [3H]NECA from human adenosine A3 receptor expressed in CHO cells. Type of experiment: cell-based. An outline of the steps: as §1

A word on the Ki: it is a dissociation constant, usually derived from enzyme kinetics or from competition with a known ligand. In general, pA2 refers to a measure of antagonist potency on a negative log scale. Read a low pA2 as lower antagonist potency.

T2 sequence (P29274 whole entry): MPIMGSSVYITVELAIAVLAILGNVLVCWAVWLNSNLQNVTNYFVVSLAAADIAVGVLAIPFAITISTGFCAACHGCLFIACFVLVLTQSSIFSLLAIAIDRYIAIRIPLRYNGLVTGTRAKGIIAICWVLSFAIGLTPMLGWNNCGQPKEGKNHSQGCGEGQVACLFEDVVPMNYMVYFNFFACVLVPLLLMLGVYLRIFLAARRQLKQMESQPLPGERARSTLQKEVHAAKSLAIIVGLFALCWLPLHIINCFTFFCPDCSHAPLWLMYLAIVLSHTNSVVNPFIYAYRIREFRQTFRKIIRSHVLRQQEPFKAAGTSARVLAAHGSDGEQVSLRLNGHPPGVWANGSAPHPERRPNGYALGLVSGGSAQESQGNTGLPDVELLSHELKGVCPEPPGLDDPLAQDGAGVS

Take `CCCn1c(=O)n(C)c(=O)c2[nH]c(-c3ccc(OCC(=O)N4CCC(c5ccccc5)(c5ccccc5)CC4)cc3)cc21`: the Ratio in the experiment filed under Homo sapiens [1] was above 180; in the experiment listed under Homo sapiens [4], 120; in the experiment listed under Homo sapiens [5], 630. Moreover, the Activity entry in experiment [2] was “Dose-dependent effect”; at Adenosine receptor A2a [3], “Dose-dependent effect”; in experiment [7], 4%. Also, the Ki is 676 nM on Adenosine receptor A1, 5.5 nM at Adenosine receptor A2b (read-out: Ki), 5.62 nM at Adenosine receptor A2b (read-out: Log Ki (converted)) and 3550 nM on Adenosine receptor A2a [9]. Further, the pA2 in experiment [6] stood at 8. The Kb on Adenosine receptor A2a [8] was 7940 nM.
Turning to `O=C(COc1ccc(-c2cc3c([nH]2)c(=O)n(CC(F)(F)F)c(=O)n3CC(F)(F)F)cc1)N1CCN(c2ccccc2)CC1`, the figures for the Activity (in [10]; at Adenosine receptor A2a [11]) were 32% and 3%, respectively.
Consider `Cn1c(=O)c2[nH]c(-c3ccc(OC(C)(C)C(=O)N4CCC(c5ccccc5)(c5ccccc5)CC4)cc3)cc2n(C)c1=O`, for which the values for the Activity (in experiment [10]; at Adenosine receptor A2a [11]) were 34% and 8%, respectively.
On to `CCCn1c(=O)n(C)c(=O)c2[nH]c(-c3ccc(OC(C)(C)C(=O)N4CCC(c5ccccc5)(c5ccccc5)CC4)cc3)cc21`, for which the figures for the Activity (in [10]; at Adenosine receptor A2a [11]) were 35% and 11%, respectively.
`Cn1c(=O)c2[nH]c(-c3ccc(OC(C)(C)C(=O)N4CCN(c5nc6cc(Cl)ccc6s5)CC4)cc3)cc2n(C)c1=O`: the Ratio was above 100 in the experiment listed under Homo sapiens [1], above 100 in the experiment filed under Homo sapiens [4] and 912 in the experiment filed under Homo sapiens [5]. In addition, the inhibitory constant (Ki) was 11 nM on Adenosine receptor A2b (read-out: Ki) and 10000 nM on Adenosine receptor A2a [9]. Further, the Activity in experiment [7] was 18%; in experiment [12], 8%.
Consider `COc1ccc(N2CCN(C(=O)COc3ccc(-c4cc5c([nH]4)c(=O)n(C)c(=O)n5C)c(OC)c3)CC2)cc1`, for which the Activity in [10] was 30%; at Adenosine receptor A2a [11] it was 1%.
On to `CCCn1c(=O)n(C)c(=O)c2[nH]c(-c3ccc(OCC(=O)N4CCN(c5ccc(C(F)(F)F)cc5)CC4)cc3)cc21`, for which the Ki on Adenosine receptor A3 was 2240 nM; on Adenosine receptor A1, 89.1 nM; on Adenosine receptor A2b (read-out: Ki), 2 nM; on Adenosine receptor A2a [9], 324 nM. In addition, the Ratio was 3090 in the experiment listed under Homo sapiens [1], 44 in the experiment filed under Homo sapiens [4] and 158 in the experiment filed under Homo sapiens [5].
